This is an account of results in ChEMBL document CHEMBL2412989, “Antiproliferative activity on human prostate carcinoma cell lines of new peptidomimetics containing the spiroazepinoindolinone scaffold” (Bioorg Med Chem, 2013).

The source made the active and inactive calls. The rule behind the calls is not given here.

In assay [1] the target is T1, Growth hormone secretagogue receptor type 1 (Homo sapiens, UniProt Q92847). Briefly: Induction of GHS-R1a-mediated ERK1/2 phosphorylation in human DU145 cells at 10^-9 to 10^-6 M after 10 mins by Western blot analysis. It counts as cell-based. To be noted: DU-145. The procedure, abridged: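 DU145 cells serum-starved 16 h, then exposed to compound (10^-6 or 10^-9 M) for 10 min. Lysed in T-PER with protease inhibitors, protein by BCA. SDS-PAGE, nitrocellulose transfer, 5% milk/TBST block. Probed overnight at 4 °C with anti-pERK1/2 (1:150) and anti-ERK1/2 (1:1000), then peroxidase secondary 2 h RT. Mean ± SD of three independent experiments, one-way ANOVA.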
T1 sequence (Q92847 whole entry): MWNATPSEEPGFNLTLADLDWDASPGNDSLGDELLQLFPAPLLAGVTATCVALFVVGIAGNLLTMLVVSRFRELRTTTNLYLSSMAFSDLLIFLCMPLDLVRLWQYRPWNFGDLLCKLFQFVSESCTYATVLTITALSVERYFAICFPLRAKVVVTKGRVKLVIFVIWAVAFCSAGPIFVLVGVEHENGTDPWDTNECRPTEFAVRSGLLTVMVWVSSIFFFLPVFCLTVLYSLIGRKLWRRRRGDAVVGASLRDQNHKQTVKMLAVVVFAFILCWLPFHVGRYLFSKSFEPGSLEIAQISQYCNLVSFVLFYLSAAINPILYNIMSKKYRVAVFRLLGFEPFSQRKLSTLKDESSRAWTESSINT
(In general: A western blot detects proteins with antibodies after separation by electrophoresis.)

For assay [2], the system named is DU-145. Briefly: Antiproliferative activity against human DU145 cells assessed as growth inhibition at 10^-9 M after 48 hrs by BrdU-incorporation assay relative to untreated cells in presence of GHS-R1a antagonist D-Lys-GHRP-6. It counts as functional, cell-based. The procedure, abridged:
(§1)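 BrdU-incorporation proliferation assay in DU145 cells. Cells seeded at 5 × 10^4/well, 24 h, then switched to RPMI 1640/5% charcoal-stripped FBS containing compound together with GHS-R1a antagonist D-Lys3-GHRP-6 at 10^-6 M. BrdU pulse 4 h before end. Eu-anti-BrdU time-resolved fluorescence, blank from cell-free wells. Mean of ≥3 experiments in 8 replicates, relative to untreated cells.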

Assay [3] concerns DU-145. Briefly: Antiproliferative activity against human DU145 cells assessed as growth inhibition at 10^-6 M after 48 hrs by BrdU-incorporation assay relative to untreated cells in presence of GHS-R1a antagonist D-Lys-GHRP-6. The format is functional, cell-based. The procedure, abridged:
as §1

Assay [4] deals with DU-145. Briefly: Antiproliferative activity against human DU145 cells assessed as growth inhibition at 10^-9 M after 48 hrs by BrdU-incorporation assay relative to untreated cells. The format is functional. To be noted: DU-145, 48 h, read-out: GI. The procedure, abridged:
(§2)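 DU145 prostate carcinoma cells (ATCC) kept in RPMI 1640/5% FBS. 5 × 10^4 cells/well seeded, 24 h at 37 °C, 5% CO2. Medium then replaced by RPMI 1640/5% charcoal-stripped FBS with compound. BrdU added 4 h before end of incubation. Fixed cells probed with Eu-conjugated anti-BrdU (0.5 µg/mL), time-resolved fluorescence read. Cell-free wells used as blank. Mean of ≥3 experiments, 8 replicates each, expressed vs untreated cells.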

Assay [5] deals with DU-145. Briefly: Antiproliferative activity against human DU145 cells assessed as growth inhibition at 10^-6 M after 48 hrs by BrdU-incorporation assay relative to untreated cells. It counts as functional. The following applies: DU-145, 48 h, read-out: GI. The procedure, abridged:
as §2

For assay [6], the target named is T1, Growth hormone secretagogue receptor type 1. Briefly: Agonist activity at GHS-R1a (unknown origin).
A short description of assay [7]: Agonist activity at GHS-R1a in rat pituitary cells. The format is cell-based. The following applies: Pituitary gland cell.
Assay [8] concerns the target T1, Growth hormone secretagogue receptor type 1. Briefly: Induction of GHS-R1a-mediated ERK1/2 phosphorylation in human DU145 cells at 10^-6 M after 10 mins by Western blot analysis in presence of D-Lys-GHRP-6. The format is cell-based. To be noted: DU-145. Summed up: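 Western blot of ERK1/2 phosphorylation in 16 h serum-starved DU145 cells. Cells pretreated 1 h with 10^-6 M D-Lys3-GHRP-6, then exposed 10 min to compound. pERK1/2 (1:150) and total ERK1/2 (1:1000) antibodies, overnight 4 °C, peroxidase secondary. Mean ± SD, three independent experiments, one-way ANOVA.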

As for `CCCCCCCC(=O)OC[C@H](NC(=O)CNC(=O)[C@@H](N)CCCNC(=N)N)C(=O)N[C@@H](CO)C(=O)N[C@@H](Cc1ccccc1)C(=O)N[C@@H](CC(C)C)C(=O)N[C@@H](CO)C(=O)N1CCC[C@H]1C(=O)N[C@@H](CCC(=O)O)C(=O)N[C@@H](Cc1cnc[nH]1)C(=O)N[C@@H](CCC(N)=O)C(=O)N[C@@H](CCCCN)C(=O)N[C@@H](C)C(=O)N[C@@H](CCC(N)=O)C(=O)N[C@@H](CCC(N)=O)C(=O)N[C@@H](CCCNC(=N)N)C(=O)N[C@@H](CCCCN)C(=O)N[C@@H](CCC(=O)O)C(=O)N[C@@H](CO)C(=O)N[C@@H](CCCCN)C(=O)N[C@@H](CCCCN)C(=O)N1CCC[C@H]1C(=O)N1CCC[C@H]1C(=O)N[C@@H](C)C(=O)N[C@@H](CCCCN)C(=O)N[C@@H](CC(C)C)C(=O)N[C@@H](CCC(N)=O)C(=O)N1CCC[C@H]1C(=O)O` [GHRELIN], the outcome in assay [1] was Active. The “growth inhibition (GI)” value in the assay on DU-145 [2] and in the assay with DU-145 [3] was “inactive” each time. Further, in the assay on DU-145 [4], the inhibition of growth at 0.001 µM is -38%. The inhibition of growth at 1 µM in the assay on DU-145 [5] is -25%.
On to `CC(C)(N)C(=O)N[C@@H](Cc1c[nH]c2ccccc12)C(=O)N1CCC[C@]2(CC1)C(=O)Nc1ccccc12`, for which the inhibition of growth at 0.001 µM with DU-145 [4] is -10%. In addition, in the assay on DU-145 [5], the inhibition of growth at 1 µM is -15%.
By EC50 is commonly meant the concentration needed to bring the measured effect to its halfway point. Low values mean a more potent agent, high ones a less potent agent. `CC(C)(N)C(=O)N[C@H](Cc1c[nH]c2ccccc12)C(=O)N1CCC2(CC1)C[C@H](O)c1ccccc12` displayed a concentration giving a half-maximal response (EC50) in assay [6] of 600 pM. This counts as sub-nanomolar.
Take `CC(=O)NC(C)(C)C(=O)N[C@@H](Cc1c[nH]c2ccccc12)C(=O)N1CCC[C@@]2(CC1)C(=O)Nc1ccccc12`: the inhibition of growth at 0.001 µM with DU-145 [4] was 1.2%. In addition, the inhibition of growth at 1 µM in the assay on DU-145 [5] is 2.1%.
Turning to `CC(C)(N)C(=O)N[C@H](COCc1ccccc1)C(=O)N1CCC2(CC1)CN(S(C)(=O)=O)c1ccccc12` [IBUTAMOREN], the EC50 in assay [7] came to 1300 pM.
`CC(C)(N)C(=O)N[C@@H](Cc1c[nH]c2ccccc12)C(=O)N1CCC[C@@]2(CC1)C(=O)Nc1ccccc12`: the outcome in assay [8] was inactive. Besides, in assay [1], the result was Active. Moreover, the “growth inhibition (GI)” value with DU-145 [2] and with DU-145 [3] was “inactive” throughout. Also, the inhibition of growth at 0.001 µM with DU-145 [4] was -20%. Further, in the assay on DU-145 [5], the inhibition of growth at 1 µM is -27%.
For the molecule `CC(C)(N)C(=O)N[C@H](Cc1c[nH]c2ccccc12)C(=O)N1CCC[C@@]2(CC1)C(=O)Nc1ccccc12`, the inhibition of growth at 0.001 µM with DU-145 [4] was -4.8%. Also, the inhibition of growth at 1 µM in the assay with DU-145 [5] was -5.5%.
Consider `CC(C)(N)C(=O)N[C@H](Cc1c[nH]c2ccccc12)C(=O)N1CCC[C@]2(CC1)C(=O)Nc1ccccc12`, for which, in the assay on DU-145 [4], the inhibition of growth at 0.001 µM was -2.4%. Further, the inhibition of growth at 1 µM in the assay on DU-145 [5] worked out at 9.7%.
